Activity calls are given as the source filed them. The calls are words filed in the database; no cut-off is given here.
What was measured:
Quadruplex DNA [1] = experiment: Stabilization of 5'-FAM and 3'-TAMRA-labeled c-MYC G-quadruplex (unknown origin) assessed as change in melting temperature at 1 uM by FRET assay; assay type: nucleic-acid assay; details: unidentified
How it was run: (§1)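 FRET melting of dual-labelled (5′-FAM/3′-TAMRA) promoter quadruplexes or duplex in 60 mM potassium cacodylate buffer, pH 7.4. ΔTm is taken against ligand-free Tm. The ligand was tested across a concentration series. Maximum measurable Tm is 93 °C.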

Quadruplex DNA [2] = experiment: Stabilization of 5'-FAM and 3'-TAMRA-labeled c-KIT1 G-quadruplex (unknown origin) assessed as change in melting temperature at 1 uM by FRET assay; assay type: nucleic-acid assay; details: unidentified; how it was run: as §1
Quadruplex DNA [3] = experiment: Stabilization of 5'-FAM and 3'-TAMRA-labeled c-KIT2 G-quadruplex (unknown origin) assessed as change in melting temperature at 1 uM by FRET assay; assay type: nucleic-acid assay; details: unidentified; how it was run: as §1
Quadruplex DNA [4] = experiment: Stabilization of 5'-FAM and 3'-TAMRA-labeled k-RAS G-quadruplex (unknown origin) assessed as change in melting temperature at 1 uM by FRET assay; assay type: nucleic-acid assay; details: unidentified; how it was run: as §1
dsDNA [5] = experiment: Stabilization of 5'-FAM and 3'-TAMRA-labeled dsDNA (unknown origin) assessed as change in melting temperature at 1 uM by FRET assay; assay type: nucleic-acid assay; how it was run: as §1
Quadruplex DNA [6] = experiment: Stabilization of 5'-FAM and 3'-TAMRA-labeled c-MYC G-quadruplex (unknown origin) assessed as change in melting temperature at 3 uM by FRET assay; assay type: nucleic-acid assay; details: unidentified; how it was run: as §1
dsDNA [7] = experiment: Stabilization of 5'-FAM and 3'-TAMRA-labeled dsDNA (unknown origin) assessed as change in melting temperature at 5 uM by FRET assay; assay type: nucleic-acid assay; how it was run: as §1
[8] = Selectivity for 5'-FAM and 3'-TAMRA-labeled c-MYC G-qudaruplex (unknown origin) over 5'-FAM and 3'-TAMRA-labeled c-KIT1 G-qudaruplex (unknown origin)
unidentified [9] = experiment: Selectivity for 5'-FAM and 3'-TAMRA-labeled c-MYC G-quadruplex (unknown origin) over 5'-FAM and 3'-TAMRA-labeled c-KIT2 G-quadruplex (unknown origin)
unidentified [10] = experiment: Selectivity for 5'-FAM and 3'-TAMRA-labeled c-MYC G-quadruplex (unknown origin) over 5'-FAM and 3'-TAMRA-labeled k-RAS G-quadruplex (unknown origin)
Quadruplex DNA [11] = experiment: Stabilization of 5'-FAM and 3'-TAMRA-labeled c-MYC G-quadruplex (unknown origin) assessed as change in melting temperature at 1 uM in presence of 100 nM to 10 uM dsDNA by FRET assay; assay type: nucleic-acid assay; details: unidentified
Quadruplex DNA [12] = experiment: Stabilization of 5'-FAM and 3'-TAMRA-labeled k-RAS G-quadruplex (unknown origin) assessed as change in melting temperature at 1 uM in presence of 100 nM to 10 uM dsDNA by FRET assay; assay type: nucleic-acid assay; details: unidentified
Quadruplex DNA [13] = experiment: Stabilization of 5'-FAM and 3'-TAMRA-labeled c-KIT1 G-quadruplex (unknown origin) assessed as change in melting temperature at 1 uM in presence of 100 nM to 10 uM dsDNA by FRET assay; assay type: nucleic-acid assay; details: unidentified
Quadruplex DNA [14] = experiment: Stabilization of 5'-FAM and 3'-TAMRA-labeled c-KIT2 G-quadruplex (unknown origin) assessed as change in melting temperature at 1 uM in presence of 100 nM to 10 uM dsDNA by FRET assay; assay type: nucleic-acid assay; details: unidentified
Quadruplex DNA [15] = experiment: Binding affinity to pre-annealed c-MYC G-quadruplex (unknown origin) assessed as hypochromacity at 20 uM in 10 mM Tris.HCl buffer containing 100 mM KCl at pH 7.4 by UV/Visible spectroscopy; assay type: nucleic-acid assay; details: unidentified
How it was run: (§2)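 UV–vis titration of 20 μM ligand with preannealed c-MYC quadruplex (0–1.4 equiv) in 100 mM KCl, 10 mM Tris·HCl, pH 7.4. Hypochromicity was followed at the 362 nm ligand band, because the 298 nm band overlaps DNA absorbance. Kd was fitted with the Hill 1 equation.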

Quadruplex DNA [16] = experiment: Binding affinity to pre-annealed c-MYC G-quadruplex (unknown origin) in 10 mM Tris.HCl buffer containing 100 mM KCl at pH 7.4 by UV/Visible spectroscopy; assay type: nucleic-acid assay, unidentified; how it was run: as §2
dsDNA [17] = experiment: Binding affinity to dsDNA (unknown origin) in 10 mM Tris.HCl buffer containing 100 mM KCl at pH 7.4 by UV/Visible spectroscopy; assay type: nucleic-acid assay
Quadruplex DNA [18] = experiment: Binding affinity to pre-annealed c-MYC G-quadruplex (unknown origin) assessed as increase in fluorescence intensity at 1 uM in 100 mM KCl, 10 mM Tris.HCl at pH 7.4 by fluorescence spectroscopy relative to untreated control; assay type: nucleic-acid assay; details: unidentified
How it was run: (§3)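 Fluorescence titration in 100 mM KCl, 10 mM Tris·HCl, pH 7.4. Excitation was 350 nm and emission was read at the 430 nm maximum. Ligand (1 μM for c-MYC) was titrated with increasing quadruplex or ds DNA, up to 20 equiv. Change in intensity was scored, and Kd was derived from the titration curves.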

Quadruplex DNA [19] = experiment: Binding affinity to pre-annealed c-MYC G-quadruplex (unknown origin) in 100 mM KCl, 10 mM Tris.HCl at pH 7.4 by fluorescence spectroscopy relative to untreated control; assay type: nucleic-acid assay, unidentified; how it was run: as §3
Quadruplex DNA [20] = experiment: Binding affinity to pre-annealed c-KIT1 G-quadruplex (unknown origin) in 100 mM KCl, 10 mM Tris.HCl at pH 7.4 by fluorescence spectroscopy relative to untreated control; assay type: nucleic-acid assay, unidentified; how it was run: as §3
Quadruplex DNA [21] = experiment: Binding affinity to pre-annealed c-KIT2 G-quadruplex (unknown origin) in 100 mM KCl, 10 mM Tris.HCl at pH 7.4 by fluorescence spectroscopy relative to untreated control; assay type: nucleic-acid assay, unidentified; how it was run: as §3
Quadruplex DNA [22] = experiment: Binding affinity to pre-annealed k-RAS G-quadruplex (unknown origin) in 100 mM KCl, 10 mM Tris.HCl at pH 7.4 by fluorescence spectroscopy relative to untreated control; assay type: nucleic-acid assay, unidentified; how it was run: as §3
dsDNA [23] = experiment: Binding affinity to 20 equivalents of dsDNA (unknown origin) in 100 mM KCl, 10 mM Tris.HCl at pH 7.4 by fluorescence spectroscopy relative to untreated control; assay type: nucleic-acid assay; how it was run: as §3
Quadruplex DNA [24] = experiment: Binding affinity to c-MYC G-quadruplex (unknown origin) assessed as induction of line broadening of imino protons by 1H-NMR spectroscopy; assay type: nucleic-acid assay; details: unidentified
How it was run: (§4)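 1D 1H NMR of c-MYC quadruplex DNA at different ligand:DNA ratios, monitoring imino and aromatic regions against partial signal assignments. Chemical shift perturbation or line broadening was noted separately at ratios below 1 and at ratios of 1 or above.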

Quadruplex DNA [25] = experiment: Binding affinity to c-MYC G-quadruplex (unknown origin) assessed as induction of chemical shift perturbations of imino protons by 1H-NMR spectroscopy; assay type: nucleic-acid assay; details: unidentified; how it was run: as §4
Quadruplex DNA [26] = experiment: Effect on parallel topology of c-MYC G-quadruplex (unknown origin) at 0 to 5 equivalent by CD spectroscopy; assay type: nucleic-acid assay; details: unidentified
HeLa [27] = experiment: Cytotoxicity against human HeLa cells incubated for 24 hrs by MTT assay; assay type: functional, cell-based
How it was run: (§5)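 MTT growth-inhibition assay in HeLa, A549 and mouse C2C12 cells. Cells given 0.1% DMSO served as control. IC50 values were reported.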

A549 = experiment: Cytotoxicity against human A549 cells incubated for 24 hrs by MTT assay; assay type: functional, cell-based; details: A549, 24 h; how it was run: as §5
C2C12 = experiment: Cytotoxicity against mouse C2C12 cells incubated for 24 hrs by MTT assay; assay type: cell-based; details: C2C12, 24 h; how it was run: as §5
Quadruplex DNA [28] = experiment: Stabilization of c-MYC G-quadruplex in human HeLa cells assessed as reduction in c-MYC mRNA level at 5 uM incubated for 24 hrs by RT-PCR method; assay type: cell-based; parameters: scale not given: the % may be the effect or the level left
How it was run: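 qRT-PCR on HeLa cells treated 24 h at 1.0, 2.5 or 5.0 μM. c-MYC mRNA was normalised to GAPDH and compared with 0.1% DMSO-treated control.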

HeLa [29] = experiment: Effect on GAPDH mRNA expression in human HeLa cells at 1 to 5 uM incubated for 24 hrs by RT-PCR method; assay type: ADME, cell-based
Quadruplex DNA [30] = experiment: Stabilization of c-MYC G-quadruplex in human HeLa cells assessed as reduction in c-MYC mRNA level at 5 uM incubated for 24 hrs by Western blot method; assay type: cell-based; parameters: scale not given: the % may be the effect or the level left; details: in the assay text read “c-MYC protein level” for “c-MYC mRNA level”
How it was run: (§6)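 Western blot of HeLa lysates after 24 h at 1, 2.5 or 5 μM, with DMSO control. c-MYC was probed, GAPDH served as loading control, and bands were quantified by densitometry.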

HeLa [31] = experiment: Effect on GAPDH protein expression in human HeLa cells at 1 to 5 uM incubated for 24 hrs by Western blot method; assay type: ADME, cell-based; how it was run: as §6
[32] = Drug localization in nucleus of human HeLa cells at 5 uM incubated for 2 hrs by fluorescence microscopy; assay type: ADME, subcellular
How it was run: (§7)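 Intrinsic ligand fluorescence imaged by fluorescence microscopy in HeLa cells after 2 h at 5.0 μM. Merged images were used to assign nuclear versus cytoplasmic localisation.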

[33] = Drug localization in cytoplasm of human HeLa cells at 5 uM incubated for 2 hrs by fluorescence microscopy; assay type: ADME, subcellular; how it was run: as §7
HeLa [34] = experiment: Cell cycle arrest in human HeLa cells assessed as accumulation at subG1 phase at 5 uM incubated for 24 hrs by propidium iodide staining based flow cytometry (reference value: 2.2%); assay type: functional
HeLa [35] = experiment: Cell cycle arrest in human HeLa cells assessed as accumulation at G0/G1 phase at 5 uM incubated for 24 hrs by propidium iodide staining based flow cytometry (reference value: 61.5%); assay type: functional
HeLa [36] = experiment: Cell cycle arrest in human HeLa cells assessed as accumulation at S phase at 5 uM incubated for 24 hrs by propidium iodide staining based flow cytometry (reference value: 10.8%); assay type: functional
HeLa [37] = experiment: Cell cycle arrest in human HeLa cells assessed as accumulation at G2/M phase at 5 uM incubated for 24 hrs by propidium iodide staining based flow cytometry (reference value: 25.5%); assay type: functional
HeLa [38] = experiment: Induction of apoptosis in human HeLa cells assessed as viable cell level at 5 uM incubated for 24 hrs by Annexin V-FITC staining based flow cytometry; assay type: functional
HeLa [39] = experiment: Induction of apoptosis in human HeLa cells assessed as early apoptotic cells level at 5 uM incubated for 24 hrs by Annexin V-FITC staining based flow cytometry (reference value: 1.1%); assay type: functional
HeLa [40] = experiment: Induction of apoptosis in human HeLa cells assessed as late apoptotic cells level at 5 uM incubated for 24 hrs by Annexin V-FITC staining based flow cytometry (reference value: 0.8%); assay type: functional
HeLa [41] = experiment: Induction of apoptosis in human HeLa cells assessed as necrotic cells level at 5 uM incubated for 24 hrs by Annexin V-FITC staining based flow cytometry (reference value: 0.1%); assay type: functional

CN(C)CCCNC(=O)c1ccc(Nc2ccc(-c3ccc(Nc4ccc(C(=O)NCCCN(C)C)cc4)c4ccccc34)c3ccccc23)cc1
ΔTm (Quadruplex DNA [1]): 15 °C | ΔTm (Quadruplex DNA [2]): 9 °C | ΔTm (Quadruplex DNA [3]): 7 °C | ΔTm (Quadruplex DNA [4]): 18 °C | ΔTm (dsDNA [5]): 1 °C | ΔTm (Quadruplex DNA [6]): 23 °C | Activity (dsDNA [7]): inactive | Selectivity ratio [8]: 3 to 5 | Selectivity ratio (unidentified [9]): 3 to 5 | Selectivity ratio (unidentified [10]): 3 to 5 | Activity (Quadruplex DNA [11]): Active | Activity (Quadruplex DNA [12]): Active | Activity (Quadruplex DNA [13]): Active | Activity (Quadruplex DNA [14]): Active | Activity (Quadruplex DNA [15]): 18% | Kd (Quadruplex DNA [16]): 22.6 µM | Activity (dsDNA [17]): inactive | fold change (FC) (Quadruplex DNA [18]): 1.2 | Kd (Quadruplex DNA [19]): 21.4 µM | Kd (Quadruplex DNA [20]): 19.4 µM | Kd (Quadruplex DNA [21]): 14.1 µM | Kd (Quadruplex DNA [22]): 13 µM | Activity (dsDNA [23]): inactive | Activity (Quadruplex DNA [24]): Active | Activity (Quadruplex DNA [25]): Active | Activity (Quadruplex DNA [26]): inactive | IC50 (HeLa [27]): 7.24 µM | IC50 (A549): ≥ 40 µM | IC50 (C2C12): ≥ 40 µM | Activity (Quadruplex DNA [28]): 27% | Activity (HeLa [29]): Non-Toxic | Activity (Quadruplex DNA [30]): 36% | Activity (HeLa [31]): Non-Toxic | Drug uptake [32]: Active | Drug uptake [33]: Active | Activity (HeLa [34]): 39.2% | Activity (HeLa [35]): 46.9% | Activity (HeLa [36]): 5.3% | Activity (HeLa [37]): 8.6% | Activity (HeLa [38]): Active | Activity (HeLa [39]): 37.9% | Activity (HeLa [40]): 3.6% | Activity (HeLa [41]): 0.5%
